A short description of experiment [1]: reduced viability of SK-BR-3 breast cancer cells – cell-based, 24 h, human, pilot screen (AID 572;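 active = viability at or below 10% of carrier control in both of two separate runs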;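 also: compound exposure lasted between 18 and 24 h rather than exactly 24 h; 100% = carrier-treated control wells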). Particulars: SK-BR-3 viability, CellTiter-Glo luminescence, at 10 µM, stronger effect = lower value. (In general: In ATP-based viability assays light output follows the ATP content of the culture.)
The nature of experiment [2]: HUVEC growth inhibition – cell-based, human, primary screen (AID 575).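 Also: 100% = median of untreated cell wells with 0.1% DMSO on each plate.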 Particulars: HUVEC proliferation, CellTiter-Glo luminescence, 72 h; at 10 µM; stronger effect = lower value. In outline: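 Test system: HUVEC primary cells. Quantity: 1250 endothelial cells in each well. Dosing: single-point 10 µM, DMSO 0.1% final. Incubation: 72 h treatment at 37 °C. Measured by: CTG luminescence. Control set: DMSO cell controls and MePR drug controls. Plate: collagen-coated 384-well format.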

The nature of experiment [3]: H69AR cell proliferation blockers – human, duplicate replicates, primary screen (AID 580;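 active = viability at or under a set limit in both replicates, limit being median viability minus 3 SD, cut at about 48% in these data, passing the limit was not always enough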;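 also: 100% = mean luminescence of untreated wells and 0% = no signal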). Particulars: H69AR lung tumor cells viability, ATP luminescence, 72 h; at 10 µM; stronger effect = lower value.
The nature of experiment [4]: MRP1 drug-resistance reversers in H69AR cells – cell-based, doxorubicin co-treatment, pilot screen (AID 601;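 active = viability loss from added drug above about 55%, and viability with drug at most 40%, in both replicates, limit read from the data, passing the limit was not always enough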). The conditions noted are these: CellTiter-Glo, 72 h, at 10 µM; for differential viability (reversal): stronger effect = higher value.
A short description of experiment [5]: yeast transport mutant growth inhibition pilot in 384-well plates, post-Golgi transport modulator project (AID 636; in the data active = inhibition above about 31%). The conditions noted are these: absorbance 615 nm, about 18 h, stronger effect = higher value.
Experiment [6] in a line: growth suppression of yeast trafficking mutant, preliminary HTS, modulators of trafficking downstream of Golgi apparatus project, 1536-format plate, OD 615 nm (AID 637; in the data active = inhibition above about 30%). The conditions noted are these: yeast transport mutant growth, absorbance 615 nm, 18 h; stronger effect = higher value.
[7] abbreviates: H69AR cells + 2 uM doxorubicin, measured here: viability with 2 uM doxorubicin, stronger effect = lower value.
[8] abbreviates: H69AR cells, compound alone cytotoxicity.

Structures are written as SMILES. Activity calls are given as the source filed them.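 The calls were made as follows, unless noted: active = viability at or below 30% in both replicate assays; inconclusive = viability at or below 30% in just one of the two assays; inactive = the rest.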

Usually viability stands for a read-out of living cells in per cent, often relative to untreated cells. One may read the inhibition as the change of the read-out against control, counted positive when it falls. For `CCc1nnc(-n2nc(C)cc2-c2ccccc2)n1N`, the viability in experiment [1] was 107% (inactive); in experiment [2], 118% (inactive); in experiment [3], 93.5% (inactive); in experiment [4] (setting [7]) it was 90.7%; in experiment [4] (setting [8]) it was 93.5%. For the same molecule, the differential viability (reversal) in experiment [4] (H69AR cells + 2 uM doxorubicin) was 2.83% (inactive). The values for the inhibition in experiment [5] and in experiment [6] were -2.47% (inactive) and -1.8% (inactive), respectively.

Take `Cc1occc1C(=O)Nc1ccc(S(=O)(=O)N2CCN(C)CC2)cc1`: the viability is 71% (inactive) in experiment [1]; 89.2% (inactive) in experiment [2]; 90.4% (inactive) in experiment [3]; 84.5% in experiment [4] (setting [7]); 90.4% in experiment [4] (setting [8]). In experiment [4] (H69AR cells + 2 uM doxorubicin), the differential viability (reversal) is 5.85% (inactive). The inhibition in experiment [5] was -3.01% (inactive); in experiment [6], 1.82% (inactive).

In the case of `C=CCn1c(SCC(=O)Nc2ccc3c(c2)OCO3)nc2ccccc2c1=O`, the viability in experiment [1] was 73% (inactive); in experiment [2], 83.9% (inactive); in experiment [3], 84.2% (inactive); in experiment [4] (setting [7]) it was 82.1%; in experiment [4] (setting [8]) it was 84.2%. For the same molecule, the differential viability (reversal) in experiment [4] (H69AR cells + 2 uM doxorubicin) was 2.04% (inactive). The inhibition in experiment [5] is -3.84% (inactive); in experiment [6] it was -1.27% (inactive).

As for `Cc1cc(C)n(-c2nc3sc4c(c3c3nnc(SC(C)C)n23)CC(C)(C)OC4)n1`, the viability was 96% (inactive) in experiment [1]; 96.6% (inactive) in experiment [2]; 84.4% (inactive) in experiment [3]; 82% in experiment [4] (setting [7]); 84.4% in experiment [4] (setting [8]). Also, in experiment [4] (H69AR cells + 2 uM doxorubicin), the differential viability (reversal) was 2.36% (inactive). Moreover, the inhibition was 1.23% (inactive) in experiment [5] and 17.6% (inactive) in experiment [6].

With `CCC1CCCCN1C(=O)C1CC(c2cc(Cl)c(OC)cc2OC)=NO1` (configuration not stated), the viability in experiment [1] was 86% (inactive); in experiment [2] it was 89.7% (inactive); in experiment [3] it was 96.6% (inactive); in experiment [4] (setting [7]), 101%; in experiment [4] (setting [8]), 96.6%. Moreover, the differential viability (reversal) in experiment [4] (H69AR cells + 2 uM doxorubicin) was -4.29% (inactive). For the same molecule, the values for the inhibition in experiment [5] and in experiment [6] were -2.86% (inactive) and -3.77% (inactive), respectively.

On to `CCCc1ccccc1OCCNC(C)=O`, for which the viability was 103% (inactive) in experiment [1]; 99.5% (inactive) in experiment [2]; 102% (inactive) in experiment [3]; 90.4% in experiment [4] (setting [7]); 102% in experiment [4] (setting [8]). Also, the differential viability (reversal) in experiment [4] (H69AR cells + 2 uM doxorubicin) was 11.2% (inactive). For the same molecule, the values for the inhibition in experiment [5] and in experiment [6] were -3.87% (inactive) and 0% (inactive), respectively.

Take `CC(=O)OC(C)C[N+](C)(C)C` (configuration not stated): the viability in experiment [1] was 103% (inactive); in experiment [2], 86.7% (inactive); in experiment [3], 104% (inactive); in experiment [4] (setting [7]) it was 89.3%; in experiment [4] (setting [8]), 104%. Besides, the differential viability (reversal) in experiment [4] (H69AR cells + 2 uM doxorubicin) is 14.9% (inactive). Besides, the inhibition in experiment [5] was -5.97% (inactive); in experiment [6], 3.5% (inactive).

Turning to `CN(Cc1ccccc1)C(=O)c1ccccc1NC(=O)c1ccco1`, the viability in experiment [1] was 94% (inactive); in experiment [2] it was 104% (inactive); in experiment [3], 101% (inactive); in experiment [4] (setting [7]), 87.1%; in experiment [4] (setting [8]), 101%. For the same molecule, the differential viability (reversal) in experiment [4] (H69AR cells + 2 uM doxorubicin) was 13.5% (inactive). For the same molecule, the inhibition was -1.76% (inactive) in experiment [5] and -2.55% (inactive) in experiment [6].

As for `CCN(CC)C(=O)C1CCN(CC2CC=CCC2)CC1` (configuration not stated), the viability in experiment [1] was 97% (inactive); in experiment [2] it was 109% (inactive); in experiment [3], 94.8% (inactive); in experiment [4] (setting [7]), 98.7%; in experiment [4] (setting [8]) it was 94.8%. For the same molecule, in experiment [4] (H69AR cells + 2 uM doxorubicin), the differential viability (reversal) was -3.97% (inactive). In addition, the inhibition in experiment [5] was -2.93% (inactive); in experiment [6] it was -2.91% (inactive).

In the case of `O=C(O)C1CCCN1C(=O)c1cccs1` (configuration not stated), the viability in experiment [1] was 114% (inactive); in experiment [2], 88.3% (inactive); in experiment [3], 103% (inactive); in experiment [4] (setting [7]), 100%; in experiment [4] (setting [8]), 103%. Besides, the differential viability (reversal) in experiment [4] (H69AR cells + 2 uM doxorubicin) is 3.11% (inactive). In addition, the values for the inhibition in experiment [5] and in experiment [6] were 3.15% (inactive) and -2.58% (inactive), respectively.

As to `CN1CCC(=C2c3ccccc3C=Cc3ccccc32)CC1`, the viability in experiment [1] is 100% (inactive); in experiment [2], 52.6% (inactive); in experiment [3], 82.4% (inactive); in experiment [4] (setting [7]), 73.4%; in experiment [4] (setting [8]) it was 82.4%. Further, the differential viability (reversal) in experiment [4] (H69AR cells + 2 uM doxorubicin) is 9.07% (inactive). For the same molecule, the inhibition in experiment [5] is -0.65% (inactive); in experiment [6], 1% (inactive).

Take `Cc1ccc(S(=O)(=O)NCC(=O)OCN2C(=O)c3ccccc3C2=O)cc1`: the viability is 94% (inactive) in experiment [1]; 99.6% (inactive) in experiment [2]; 105% (inactive) in experiment [3]; 115% in experiment [4] (setting [7]); 105% in experiment [4] (setting [8]). Also, the differential viability (reversal) in experiment [4] (H69AR cells + 2 uM doxorubicin) is -10.3% (inactive). Also, the inhibition was -2.73% (inactive) in experiment [5] and 0.16% (inactive) in experiment [6].

For the molecule `COC(=O)c1ccc2c(c1)nc(C)n2CCO`, the viability in experiment [1] is 104% (inactive); in experiment [2], 118% (inactive); in experiment [3], 99.4% (inactive); in experiment [4] (setting [7]), 90.1%; in experiment [4] (setting [8]), 99.4%. Further, in experiment [4] (H69AR cells + 2 uM doxorubicin), the differential viability (reversal) is 9.26% (inactive). In addition, the inhibition in experiment [5] is -3.78% (inactive); in experiment [6] it was -2% (inactive).

Take `CCOCCCN(Cc1cc2cc(C)cc(C)c2[nH]c1=O)C(=O)N(CC)CC`: the viability in experiment [1] is 58% (inactive); in experiment [2], 116% (inactive); in experiment [3] it was 82% (inactive); in experiment [4] (setting [7]), 84.5%; in experiment [4] (setting [8]), 82%. In addition, the differential viability (reversal) in experiment [4] (H69AR cells + 2 uM doxorubicin) was -2.52% (inactive). Further, the inhibition was 0.93% (inactive) in experiment [5] and 10% (inactive) in experiment [6].

Consider `CCCN(CC1CC1)C(=O)Nc1ccccc1C`, for which the viability was 94% (inactive) in experiment [1]; 101% (inactive) in experiment [2]; 104% (inactive) in experiment [3]; 92.2% in experiment [4] (setting [7]); 104% in experiment [4] (setting [8]). Also, the differential viability (reversal) in experiment [4] (H69AR cells + 2 uM doxorubicin) was 12.2% (inactive). Further, the inhibition in experiment [5] was -1.04% (inactive); in experiment [6], -12.9% (inactive).

Take `CCCC(=O)Nc1c2c(nn1-c1ccc(OC)cc1)CS(=O)C2` (configuration not stated): the viability was 103% (inactive) in experiment [1]; 109% (inactive) in experiment [2]; 102% (inactive) in experiment [3]; 92.8% in experiment [4] (setting [7]); 102% in experiment [4] (setting [8]). The differential viability (reversal) in experiment [4] (H69AR cells + 2 uM doxorubicin) is 9.39% (inactive). Also, the inhibition in experiment [5] is -2.73% (inactive); in experiment [6], 6.07% (inactive).

Take `CC(C)OC(=O)c1ccc(NC(=O)C2C3CC4OC(=O)C2C4C3)cc1` (configuration not stated): the viability in experiment [1] is 104% (inactive); in experiment [2] it was 91.8% (inactive); in experiment [3], 95.6% (inactive); in experiment [4] (setting [7]) it was 88.5%; in experiment [4] (setting [8]) it was 95.6%. The differential viability (reversal) in experiment [4] (H69AR cells + 2 uM doxorubicin) was 7.04% (inactive). The inhibition in experiment [5] is -1.49% (inactive); in experiment [6] it was -4.91% (inactive).

Regarding `Cc1cccc(NC(=O)c2ccc(S(=O)(=O)N(C)C)cc2)n1`, the viability was 112% (inactive) in experiment [1]; 96.1% (inactive) in experiment [2]; 94.2% (inactive) in experiment [3]; 91.4% in experiment [4] (setting [7]); 94.2% in experiment [4] (setting [8]). Besides, in experiment [4] (H69AR cells + 2 uM doxorubicin), the differential viability (reversal) is 2.72% (inactive). Also, the inhibition in experiment [5] is -0.8% (inactive); in experiment [6], 2.73% (inactive).

For `Cn1c(=O)c2c(ncn2CC(O)CO)n(C)c1=O` (configuration not stated), the viability in experiment [1] was 117% (inactive); in experiment [2] it was 92.8% (inactive); in experiment [3], 107% (inactive); in experiment [4] (setting [7]), 95%; in experiment [4] (setting [8]), 107%. Moreover, in experiment [4] (H69AR cells + 2 uM doxorubicin), the differential viability (reversal) is 12.3% (inactive). Also, the inhibition in experiment [5] is -5.45% (inactive); in experiment [6] it was 3% (inactive).
